Organism: Rattus norvegicus
Test: Tissue (spleen) distribution in Albino male CD rats after 5 minutes expressed as percent of injected dose per gram of organ.
Assay type: ADME, organism-based
Details: in vivo
Outline: (§1)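 Male albino CD rats (225-250 g) received the 11C-labelled radioligand in saline by tail-vein injection. Three rats per time point were decapitated under light ether anaesthesia at 5, 15, 30, 60 or 90 min. Blood was collected heparinized and plasma separated by centrifugation. The pituitary was dissected from the brain. Lung, liver (three-lobe pieces) and right deltoid muscle were sampled, washed in cold saline, gamma-counted and weighed. Results are %I.D./g.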
With `CCC(C)N(C)C(=O)c1nc2ccccc2c(-c2ccccc2)c1C` (stereo not given) the I.D./g was 0.5%.

Organism: Rattus norvegicus
Test: Tissue (testicle) distribution in Albino male CD rats after 15 minutes expressed as percent of injected dose per gram of organ.
Assay type: ADME, organism-based
Details: in vivo, 0.25 h
Outline: as §1
`CCC(C)N(C)C(=O)c1nc2ccccc2c(-c2ccccc2)c1C` (stereo not given) showed an I.D./g of 0.05%.

Organism: Rattus norvegicus
Test: Tissue (testicle) distribution in Albino male CD rats after 60 minutes expressed as percent of injected dose per gram of organ.
Assay type: ADME, organism-based
Details: in vivo, 1 h
Outline: as §1
`CCC(C)N(C)C(=O)c1nc2ccccc2c(-c2ccccc2)c1C` (stereo not given) was tested, and the I.D./g was 0.09%.

Organism: Rattus norvegicus
Test: Tissue (testicle) distribution in Albino male CD rats after 90 minutes expressed as percent of injected dose per gram of organ.
Assay type: ADME, organism-based
Details: in vivo, 1.5 h
Work on `CCC(C)N(C)C(=O)c1nc2ccccc2c(-c2ccccc2)c1C` (stereo not given) yielded an I.D./g of 0.08%.

Organism: Rattus norvegicus
Test: Tissue (kidney) distribution in Albino male CD rats after 30 minutes expressed as percent of injected dose per gram of organ.
Assay type: ADME, organism-based
Details: in vivo, 0.5 h
Outline: (§2)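 Radioligand given in saline into tail vein of male albino CD rats (225-250 g); 100-200 µCi per animal, 1-2 Ci/µmol at injection depending on radioligand. Three rats per time point were decapitated under light ether anaesthesia. Blood, plasma, brain regions and washed organs were weighed and gamma-counted. Uptake is %I.D./g tissue, mean ± SD.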
Compound `CCC(C)N(C)C(=O)c1nc2ccccc2c(-c2ccccc2)c1C` (stereo not given) has an I.D./g of 0.77%.

Organism: Rattus norvegicus
Test: Tissue (kidney) distribution in Albino male CD rats after 90 minutes expressed as percent of injected dose per gram of organ.
Assay type: ADME, organism-based
Details: in vivo, 1.5 h
Outline: as §2
Work on `CCC(C)N(C)C(=O)c1nc2ccccc2c(-c2ccccc2)c1C` (stereo not given) yielded an I.D./g of 0.73%.

Organism: Rattus norvegicus
Test: Tissue (liver) distribution in Albino male CD rats after 30 minutes expressed as percent of injected dose per gram of organ.
Assay type: ADME, organism-based
Details: in vivo, 0.5 h
Outline: as §1
For `CCC(C)N(C)C(=O)c1nc2ccccc2c(-c2ccccc2)c1C` (stereo not given), the I.D./g was 0.55%.

Organism: Rattus norvegicus
Test: Tissue (liver) distribution in Albino male CD rats after 5 minutes expressed as percent of injected dose per gram of organ.
Assay type: ADME, organism-based
Details: in vivo
Outline: as §1
In the case of `CCC(C)N(C)C(=O)c1nc2ccccc2c(-c2ccccc2)c1C` (stereo not given), the I.D./g was 0.64%.

Organism: Rattus norvegicus
Test: Tissue (liver) distribution in Albino male CD rats after 90 minutes expressed as percent of injected dose per gram of organ.
Assay type: ADME, organism-based
Details: in vivo, 1.5 h
Outline: as §1
`CCC(C)N(C)C(=O)c1nc2ccccc2c(-c2ccccc2)c1C` (stereo not given) showed an I.D./g of 0.27%.

Organism: Rattus norvegicus
Test: Tissue (lung) concentration of radioactivity at 30 min post-injection into Albino male CD rats with vehicle.
Assay type: ADME, organism-based
Details: in vivo, 0.5 h
Outline: (§3)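 Blocking study in male albino CD rats, five per group. Immediately before the 11C radioligand (in saline, i.v. tail vein), rats received 30 µL tail-vein PK 11195 (5 mg/kg; 1.4-1.6 mg) in DMSO:EtOH 1:1, or vehicle. Rats were decapitated at 30 min. Tissues were dissected, washed, gamma-counted and weighed as in the biodistribution study. Results are %I.D./g.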
In the case of `CCC(C)N(C)C(=O)c1nc2ccccc2c(-c2ccccc2)c1C` (stereo not given), the I.D./g was 0.91%.

Organism: Rattus norvegicus
Test: Tissue (lung) distribution in Albino male CD rats after 60 minutes expressed as percent of injected dose per gram of organ.
Assay type: ADME, organism-based
Details: in vivo, 1 h
Outline: as §1
In the case of `CCC(C)N(C)C(=O)c1nc2ccccc2c(-c2ccccc2)c1C` (stereo not given), the I.D./g was 1.33%.

Organism: Rattus norvegicus
Test: Tissue (lung) distribution in Albino male CD rats after 90 minutes expressed as percent of injected dose per gram of organ.
Assay type: ADME, organism-based
Details: in vivo, 1.5 h
Outline: as §1
In the case of `CCC(C)N(C)C(=O)c1nc2ccccc2c(-c2ccccc2)c1C` (stereo not given), the I.D./g was 1.27%.

Organism: Rattus norvegicus
Test: Tissue (blood) distribution in Albino male CD rats after 30 minutes expressed as percent of injected dose per gram of organ.
Assay type: ADME, organism-based
Details: in vivo, 0.5 h
Outline: as §2
Work on `CCC(C)N(C)C(=O)c1nc2ccccc2c(-c2ccccc2)c1C` (stereo not given) yielded an I.D./g of 0.06%.

Organism: Rattus norvegicus
Test: Tissue (adrenal gland) distribution in Albino male CD rats after 30 minutes expressed as percent of injected dose per gram of organ.
Assay type: ADME, organism-based
Details: in vivo, 0.5 h
Outline: as §2
`CCC(C)N(C)C(=O)c1nc2ccccc2c(-c2ccccc2)c1C` (stereo not given) showed an I.D./g of 2.54%.

Organism: Rattus norvegicus
Test: Tissue (adrenal gland) distribution in Albino male CD rats after 60 minutes expressed as percent of injected dose per gram of organ.
Assay type: ADME, organism-based
Details: in vivo, 1 h
Outline: as §2
Work on `CCC(C)N(C)C(=O)c1nc2ccccc2c(-c2ccccc2)c1C` (stereo not given) yielded an I.D./g of 2.27%.

Organism: Rattus norvegicus
Test: Tissue (spleen) distribution in Albino male CD rats after 15 minutes expressed as percent of injected dose per gram of organ.
Assay type: ADME, organism-based
Details: in vivo, 0.25 h
In the case of `CCC(C)N(C)C(=O)c1nc2ccccc2c(-c2ccccc2)c1C` (stereo not given), the I.D./g was 0.92%.

Organism: Rattus norvegicus
Test: Tissue (spleen) distribution in Albino male CD rats after 30 minutes expressed as percent of injected dose per gram of organ.
Assay type: ADME, organism-based
Details: in vivo, 0.5 h
Outline: as §1
For `CCC(C)N(C)C(=O)c1nc2ccccc2c(-c2ccccc2)c1C` (stereo not given), the I.D./g was 1.25%.

Organism: Rattus norvegicus
Test: Tissue (muscle) concentration of radioactivity at 30 min post-injection into Albino male CD rats with vehicle.
Assay type: ADME, organism-based
Details: in vivo, 0.5 h
Outline: as §3
`CCC(C)N(C)C(=O)c1nc2ccccc2c(-c2ccccc2)c1C` (stereo not given) gave an I.D./g of 0.09%.

Organism: Rattus norvegicus
Test: Tissue (muscle) distribution in Albino male CD rats after 5 minutes expressed as percent of injected dose per gram of organ.
Assay type: ADME, organism-based
Details: in vivo
Outline: as §1
`CCC(C)N(C)C(=O)c1nc2ccccc2c(-c2ccccc2)c1C` (stereo not given) gave an I.D./g of 0.11%.

Organism: Rattus norvegicus
Test: Tissue (cortex) distribution in Albino male CD rats after 15 minutes expressed as percent of injected dose per gram of organ.
Assay type: ADME, organism-based
Details: in vivo, 0.25 h
Outline: as §2
Work on `CCC(C)N(C)C(=O)c1nc2ccccc2c(-c2ccccc2)c1C` (stereo not given) yielded an I.D./g of 0.07%.

Source: ChEMBL document CHEMBL1134346, “Labeling and evaluation of N-[11C]methylated quinoline-2-carboxamides as potential radioligands for visualization of peripheral benzodiazepine receptors” (J Med Chem, 2001)
